Laboratory results from ChEMBL document CHEMBL3397016, “SAR-studies of γ-secretase modulators with PPARγ-agonistic and 5-lipoxygenase-inhibitory activity for Alzheimer's disease” (Bioorg Med Chem Lett, 2015).
Calls of active or inactive are those of the source. No cut-off for these calls is given here.

What was measured:
[1] = biological target: NOTCH-1 signaling (Neurogenic locus notch homolog protein 1) (Homo sapiens, UniProt P46531); assay: Inhibition of NOTCH-1 signaling (unknown origin) expressed in CHO cells at 0.5 uM after 24 hrs by dual luciferase reporter gene assay; assay type: cell-based; settings: CHO cells expressing NOTCH-1
In short: (§1)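 Dual luciferase Notch reporter read-out in CHO cells. Test compounds were run at 5–50 µM. The γ-secretase inhibitor LY-411575 was run at 0.5 µM as the reference treatment.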

Gamma-secretase = assay: Inhibition of CHAPSO-solubilized gamma-secretase isolated from human SH-SY5Y P2 cell membranes assessed as reduction in Abeta(1 to 42) peptide generation from recombinant C100Flag substrate by electrochemiluminescence assay
[2] = Cytotoxicity against human Jurkat cells assessed as reduction in cell viability up to 30 uM after 24 to 48 hrs by MTT assay; assay type: cell-based; settings: read-out: INH
[3] = biological target: T1, Prostaglandin G/H synthase 1 (Ovis aries, UniProt P05979); assay: Inhibition of ovine COX1-mediated 12-HHT formation preincubated for 5 mins before arachidonic acid addition by HPLC analysis
T1 sequence (P05979 whole entry): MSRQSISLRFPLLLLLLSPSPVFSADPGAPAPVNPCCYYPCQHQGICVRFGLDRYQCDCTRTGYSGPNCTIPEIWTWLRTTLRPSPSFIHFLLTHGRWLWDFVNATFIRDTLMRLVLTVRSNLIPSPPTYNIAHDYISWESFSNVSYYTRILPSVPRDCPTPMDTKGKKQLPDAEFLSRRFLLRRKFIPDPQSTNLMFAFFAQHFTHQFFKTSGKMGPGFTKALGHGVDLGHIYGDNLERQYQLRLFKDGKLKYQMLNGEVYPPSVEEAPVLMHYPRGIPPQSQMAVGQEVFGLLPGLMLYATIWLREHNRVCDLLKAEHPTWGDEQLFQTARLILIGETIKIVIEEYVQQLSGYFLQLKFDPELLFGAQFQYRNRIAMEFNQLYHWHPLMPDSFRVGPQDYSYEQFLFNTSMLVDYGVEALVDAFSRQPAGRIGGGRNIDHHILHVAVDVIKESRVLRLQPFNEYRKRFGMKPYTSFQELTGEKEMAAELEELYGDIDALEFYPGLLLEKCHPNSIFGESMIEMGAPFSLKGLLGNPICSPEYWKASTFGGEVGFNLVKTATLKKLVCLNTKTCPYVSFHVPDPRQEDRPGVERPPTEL
In short: (§2)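 Cell-free enzyme assays. Data given either as IC50 or as remaining enzyme activity at 10 µM test concentration.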

[4] = biological target: T2, Polyunsaturated fatty acid 5-lipoxygenase (Homo sapiens, UniProt P09917); assay: Inhibition of 5-LO in human PMNL assessed as reduction in 5-LO product formation pre-incubated for 15 mins before addition of arachidonic acid substrate by HPLC analysis; settings: read-out: IC50
T2 sequence (P09917 whole entry): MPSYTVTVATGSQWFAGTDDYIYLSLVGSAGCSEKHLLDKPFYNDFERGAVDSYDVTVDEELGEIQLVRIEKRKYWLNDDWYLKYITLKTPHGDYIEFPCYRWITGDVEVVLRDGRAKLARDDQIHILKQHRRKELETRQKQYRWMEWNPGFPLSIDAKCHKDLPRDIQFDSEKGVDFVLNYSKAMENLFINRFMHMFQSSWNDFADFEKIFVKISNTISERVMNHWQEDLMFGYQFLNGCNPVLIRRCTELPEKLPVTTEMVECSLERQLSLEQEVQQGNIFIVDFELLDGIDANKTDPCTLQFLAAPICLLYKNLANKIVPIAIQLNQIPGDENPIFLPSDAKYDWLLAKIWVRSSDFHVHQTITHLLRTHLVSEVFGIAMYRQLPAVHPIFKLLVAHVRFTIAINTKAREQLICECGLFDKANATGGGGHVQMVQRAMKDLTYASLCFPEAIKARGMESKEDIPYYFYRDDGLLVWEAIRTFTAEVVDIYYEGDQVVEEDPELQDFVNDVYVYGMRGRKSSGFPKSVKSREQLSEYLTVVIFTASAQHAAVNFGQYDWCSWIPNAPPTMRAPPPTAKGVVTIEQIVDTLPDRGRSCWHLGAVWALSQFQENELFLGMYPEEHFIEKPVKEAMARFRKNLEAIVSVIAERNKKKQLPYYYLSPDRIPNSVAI

[5] = biological target: T3, Prostaglandin G/H synthase 2 (Homo sapiens) (UniProt P35354); assay: Inhibition of human recombinant COX2-mediated 12-HHT formation assessed as remaining activity at 10 uM preincubated for 5 mins before arachidonic acid addition by HPLC analysis; in short: as §2
T3 sequence (whole entry): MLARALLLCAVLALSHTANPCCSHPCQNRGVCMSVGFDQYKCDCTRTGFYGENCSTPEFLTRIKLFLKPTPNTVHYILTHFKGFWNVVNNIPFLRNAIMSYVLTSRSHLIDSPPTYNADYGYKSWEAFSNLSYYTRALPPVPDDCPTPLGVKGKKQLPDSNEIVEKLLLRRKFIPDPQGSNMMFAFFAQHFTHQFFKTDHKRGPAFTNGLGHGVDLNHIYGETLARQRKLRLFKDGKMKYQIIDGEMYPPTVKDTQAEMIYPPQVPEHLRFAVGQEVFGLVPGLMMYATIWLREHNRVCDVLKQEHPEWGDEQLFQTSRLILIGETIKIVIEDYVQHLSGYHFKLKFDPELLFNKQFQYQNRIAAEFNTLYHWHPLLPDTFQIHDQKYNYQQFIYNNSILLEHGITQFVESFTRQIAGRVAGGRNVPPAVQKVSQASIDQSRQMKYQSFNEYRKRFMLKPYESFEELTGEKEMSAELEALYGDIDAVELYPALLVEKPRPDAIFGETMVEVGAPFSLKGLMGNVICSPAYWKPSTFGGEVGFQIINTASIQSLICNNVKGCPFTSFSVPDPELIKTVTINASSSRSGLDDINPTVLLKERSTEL

Presenilin-1 [6] = biological target: T4, Presenilin-1 (Homo sapiens, UniProt P49768); assay: Activation of wild-type human presenilin-1 stably overexpressed in CHO cells co-expressing wild-type human amyloid precursor protein assessed as amyloid beta 38 formation after 24 hrs by ELISA; assay type: cell-based
[7] = biological target: T5, Peroxisome proliferator-activated receptor gamma (Homo sapiens) (UniProt P37231); assay: Activation of human PPARgamma ligand binding domain expressed in COS7 cells at 3 uM by dual luciferase reporter gene assay; assay type: cell-based; settings: COS-7
T5 sequence (whole entry): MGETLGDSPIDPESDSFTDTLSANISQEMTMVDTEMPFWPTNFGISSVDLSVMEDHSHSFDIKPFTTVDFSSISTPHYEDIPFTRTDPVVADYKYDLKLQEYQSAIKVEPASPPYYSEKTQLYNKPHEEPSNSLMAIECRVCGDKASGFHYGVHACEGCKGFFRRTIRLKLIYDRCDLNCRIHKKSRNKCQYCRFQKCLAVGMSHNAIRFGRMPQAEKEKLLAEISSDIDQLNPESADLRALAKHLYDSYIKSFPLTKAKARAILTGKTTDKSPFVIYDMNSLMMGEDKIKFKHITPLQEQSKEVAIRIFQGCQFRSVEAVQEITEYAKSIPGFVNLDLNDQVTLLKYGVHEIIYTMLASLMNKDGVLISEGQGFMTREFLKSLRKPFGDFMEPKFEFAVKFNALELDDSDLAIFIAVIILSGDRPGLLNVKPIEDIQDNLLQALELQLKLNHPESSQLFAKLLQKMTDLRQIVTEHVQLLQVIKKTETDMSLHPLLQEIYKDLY

Prostaglandin E synthase = biological target: T6, Prostaglandin E synthase (Homo sapiens, UniProt O14684); assay: Inhibition of mPGES-1-mediated PGE2 formation in interleukin-1beta-stimulated human A549 microsomal membranes preincubated for 15 mins before PGH2 addition by RP-HPLC analysis
T6 sequence (O14684 whole entry): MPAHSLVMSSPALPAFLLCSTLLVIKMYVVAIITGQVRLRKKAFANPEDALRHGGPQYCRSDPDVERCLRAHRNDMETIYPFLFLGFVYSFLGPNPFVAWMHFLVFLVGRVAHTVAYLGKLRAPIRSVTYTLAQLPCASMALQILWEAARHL

[8] = biological target: T7, Prostaglandin G/H synthase 1 (Ovis aries) (UniProt P05979); assay: Inhibition of ovine COX1-mediated 12-HHT formation assessed as remaining activity at 10 uM preincubated for 5 mins before arachidonic acid addition by HPLC analysis; in short: as §2
T7 sequence (whole entry): T1 sequence (P05979 whole entry)

Presenilin-1 [9] = biological target: T4, Presenilin-1; assay: Inhibition of wild-type human presenilin-1 stably overexpressed in CHO cells co-expressing wild-type human amyloid precursor protein assessed as inhibition of amyloid beta 42 formation after 24 hrs by ELISA; assay type: cell-based
[10] = biological target: T8, Prostaglandin G/H synthase 2 (Homo sapiens, UniProt P35354); assay: Inhibition of human recombinant COX2-mediated 12-HHT formation preincubated for 5 mins before arachidonic acid addition by HPLC analysis; in short: as §2
T8 sequence (P35354 whole entry): T3 sequence (whole entry)

[11] = biological target: T5, Peroxisome proliferator-activated receptor gamma (Homo sapiens); assay: Activation of human PPARgamma ligand binding domain expressed in COS7 cells at 6 uM by dual luciferase reporter gene assay; assay type: cell-based; settings: COS-7
[12] = biological target: T5, Peroxisome proliferator-activated receptor gamma (Homo sapiens); assay: Activation of human PPARgamma ligand binding domain expressed in COS7 cells by dual luciferase reporter gene assay relative to 1 uM pioglitazone; assay type: cell-based; settings: COS-7
[13] = biological target: Neurogenic locus notch homolog protein 1 (Homo sapiens, UniProt P46531); assay: Inhibition of NOTCH-1 signaling (unknown origin) expressed in CHO cells at 5 to 50 uM after 24 hrs by dual luciferase reporter gene assay; assay type: cell-based; in short: as §1
[14] = Cytotoxicity against CHO cells assessed as cell viability up to 30 uM after 24 hrs by alamar blue assay; assay type: cell-based, Cricetulus griseus; settings: chinese hamster, read-out: Activity
[15] = biological target: T9, Peroxisome proliferator-activated receptor gamma (Homo sapiens, UniProt P37231); assay: Activation of human PPARgamma ligand binding domain expressed in COS7 cells by dual luciferase reporter gene assay; assay type: cell-based, COS-7
T9 sequence (P37231 whole entry): T5 sequence (whole entry)

[16] = biological target: T5, Peroxisome proliferator-activated receptor gamma (Homo sapiens); assay: Activation of human PPARgamma ligand binding domain expressed in COS7 cells at 10 uM by dual luciferase reporter gene assay; assay type: cell-based; settings: COS-7

Neurogenic locus notch homolog protein 1, sequence (P46531 whole entry): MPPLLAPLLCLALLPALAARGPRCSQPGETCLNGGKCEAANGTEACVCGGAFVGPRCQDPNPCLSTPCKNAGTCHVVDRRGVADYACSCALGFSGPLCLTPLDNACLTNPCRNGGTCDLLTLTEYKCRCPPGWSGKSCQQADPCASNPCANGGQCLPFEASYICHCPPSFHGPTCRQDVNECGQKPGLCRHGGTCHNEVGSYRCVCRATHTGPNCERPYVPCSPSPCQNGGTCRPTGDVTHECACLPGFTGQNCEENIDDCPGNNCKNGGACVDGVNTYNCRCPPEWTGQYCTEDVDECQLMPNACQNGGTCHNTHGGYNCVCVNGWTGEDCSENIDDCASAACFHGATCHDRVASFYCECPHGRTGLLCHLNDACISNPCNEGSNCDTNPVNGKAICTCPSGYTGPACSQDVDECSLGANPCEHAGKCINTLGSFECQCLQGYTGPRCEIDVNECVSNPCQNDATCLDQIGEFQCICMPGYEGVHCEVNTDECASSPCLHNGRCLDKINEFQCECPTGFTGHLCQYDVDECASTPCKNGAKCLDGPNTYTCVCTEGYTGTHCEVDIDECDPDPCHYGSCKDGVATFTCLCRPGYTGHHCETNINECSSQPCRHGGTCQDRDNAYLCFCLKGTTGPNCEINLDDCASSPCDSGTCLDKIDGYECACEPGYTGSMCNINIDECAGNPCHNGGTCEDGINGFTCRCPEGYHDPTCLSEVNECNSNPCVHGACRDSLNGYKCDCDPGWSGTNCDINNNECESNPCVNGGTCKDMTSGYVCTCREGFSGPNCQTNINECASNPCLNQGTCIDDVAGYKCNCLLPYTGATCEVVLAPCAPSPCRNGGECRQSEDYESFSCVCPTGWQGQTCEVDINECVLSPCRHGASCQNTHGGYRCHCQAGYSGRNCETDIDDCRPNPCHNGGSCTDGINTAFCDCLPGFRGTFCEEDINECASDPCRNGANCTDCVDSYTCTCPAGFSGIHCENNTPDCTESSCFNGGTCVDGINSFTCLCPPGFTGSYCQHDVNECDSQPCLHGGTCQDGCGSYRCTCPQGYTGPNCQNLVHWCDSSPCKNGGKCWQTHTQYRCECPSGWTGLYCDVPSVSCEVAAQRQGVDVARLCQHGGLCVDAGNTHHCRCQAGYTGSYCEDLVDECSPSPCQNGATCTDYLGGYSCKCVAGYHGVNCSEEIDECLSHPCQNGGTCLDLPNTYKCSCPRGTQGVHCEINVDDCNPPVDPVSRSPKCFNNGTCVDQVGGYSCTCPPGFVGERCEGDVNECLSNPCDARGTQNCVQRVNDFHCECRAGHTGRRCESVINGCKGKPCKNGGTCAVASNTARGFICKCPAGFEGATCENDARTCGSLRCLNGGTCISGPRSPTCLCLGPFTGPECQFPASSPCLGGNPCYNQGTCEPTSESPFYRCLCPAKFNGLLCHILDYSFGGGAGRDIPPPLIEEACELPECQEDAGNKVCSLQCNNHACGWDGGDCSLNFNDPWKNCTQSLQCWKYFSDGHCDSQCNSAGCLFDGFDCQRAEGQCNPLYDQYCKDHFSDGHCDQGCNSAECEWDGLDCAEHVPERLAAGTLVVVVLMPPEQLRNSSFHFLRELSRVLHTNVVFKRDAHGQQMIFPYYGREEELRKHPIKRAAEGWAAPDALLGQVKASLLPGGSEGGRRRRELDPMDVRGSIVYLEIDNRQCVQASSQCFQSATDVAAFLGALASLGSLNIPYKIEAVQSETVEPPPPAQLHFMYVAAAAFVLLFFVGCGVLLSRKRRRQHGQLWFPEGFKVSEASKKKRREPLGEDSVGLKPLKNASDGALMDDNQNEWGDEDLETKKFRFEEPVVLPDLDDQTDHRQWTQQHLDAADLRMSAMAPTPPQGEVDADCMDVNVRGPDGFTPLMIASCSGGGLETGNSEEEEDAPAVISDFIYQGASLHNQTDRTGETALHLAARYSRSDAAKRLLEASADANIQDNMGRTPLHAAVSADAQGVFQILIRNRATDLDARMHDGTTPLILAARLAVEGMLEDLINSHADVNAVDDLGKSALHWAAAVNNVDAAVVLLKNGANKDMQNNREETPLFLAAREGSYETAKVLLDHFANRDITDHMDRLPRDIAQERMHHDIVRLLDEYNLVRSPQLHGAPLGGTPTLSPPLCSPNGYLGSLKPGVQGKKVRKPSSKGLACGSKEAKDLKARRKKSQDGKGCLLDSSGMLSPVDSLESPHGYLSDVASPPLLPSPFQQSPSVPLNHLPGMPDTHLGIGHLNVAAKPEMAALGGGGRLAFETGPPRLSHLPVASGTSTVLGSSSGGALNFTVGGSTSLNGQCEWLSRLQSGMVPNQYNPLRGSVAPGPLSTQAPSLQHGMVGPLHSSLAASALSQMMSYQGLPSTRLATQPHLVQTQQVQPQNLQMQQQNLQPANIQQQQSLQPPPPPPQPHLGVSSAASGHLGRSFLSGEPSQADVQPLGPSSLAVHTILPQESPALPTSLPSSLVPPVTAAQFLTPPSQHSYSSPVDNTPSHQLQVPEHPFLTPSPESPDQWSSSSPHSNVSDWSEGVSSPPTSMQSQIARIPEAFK
NOTCH-1 signaling (Neurogenic locus notch homolog protein 1), sequence (P46531 whole entry): as above

| Structure (SMILES) | inhibition at 24 h, 0.5 µM [1] [%] | IC50 (Gamma-secretase) [µM] | cytotoxicity [2] [%] | IC50 [3] [µM] | IC50 [4] [µM] | Activity [5] [%] | EC50 (Presenilin-1 [6]) [µM] | Activity [7] [%] | IC50 (Prostaglandin E synthase) [µM] | Activity [8] [%] | IC50 (Presenilin-1 [9]) [µM] | IC50 [10] [µM] | Activity [11] [%] | max activation [12] | inhibition (INH) [13] | viability at 24 h [14] [%] | EC50 ([15]; read-out: EC50) [µM] | EC50 ([15]; cos-7) | Activity [16] [%] |
| --- | --- | --- | --- | --- | --- | --- | --- | --- | --- | --- | --- | --- | --- | --- | --- | --- | --- | --- | --- |
| C[C@H](NC(=O)[C@@H](O)c1cc(F)cc(F)c1)C(=O)N[C@@H]1C(=O)N(C)c2ccccc2-c2ccccc21 | > 75 |  |  |  |  |  |  |  |  |  |  |  |  |  |  |  |  |  |  |
| C[C@@H](C(=O)O)c1ccc(-c2ccccc2)c(F)c1 [TARENFLURBIL] |  | 307 |  |  |  |  |  |  |  |  |  |  |  |  |  |  |  |  |  |
| CCCC/C(=C\c1cc(OCCc2ccc(C(F)(F)F)cc2)ccc1OCc1ccc(C(F)(F)F)cc1)C(=O)O |  |  | > 50 | > 10 | 0.5 | 72.2 | 1.3 | 21 | 3.1 | 66.3 | 1.5 | > 10 | 72 |  |  |  |  |  |  |
| CCCC/C(=C\c1cc(OCC2CCC(C(F)(F)F)CC2)ccc1OCc1ccc(C(F)(F)F)cc1)C(=O)O (stereo not drawn) |  |  |  | > 10 | 1.7 | 75.3 | 1.1 |  | 2.5 | 58 | 1 | > 10 |  | 158% | Not Active | > 50 | 2.16 |  |  |
| CCCC/C(=C\c1cc(OCc2cc3ccccc3s2)ccc1OCc1ccc(C(F)(F)F)cc1)C(=O)O |  |  | > 50 | > 10 | 0.7 | 91.7 | 2.1 |  | 9.2 | 67.4 | 4.6 | > 10 |  | inactive |  |  |  | Not Active |  |
| CCCC/C(=C\c1cc(OCc2ccc3nc(C(F)(F)F)cc(OC)c3c2)ccc1OCc1ccc(C(F)(F)F)cc1)C(=O)O |  |  |  | > 10 | 0.2 | 84.2 | 1.17 |  | 3 | 69 | 0.63 | > 10 |  |  | Not Active | > 50 |  |  | 17 |
| CCCC/C(=C\c1cc(OCc2cc(C(F)(F)F)cc(C(F)(F)F)c2)ccc1OCc1ccc(C(F)(F)F)cc1)C(=O)O |  |  |  | > 10 | 0.3 | 77.3 | 1 |  | > 10 | 62.4 | 0.79 | > 10 |  | 103% |  | > 50 | 4.64 |  |  |
